From publication PMC7551138 (Alzheimer's & Dementia : Translational Research & Clinical …, 2020)

How the values were obtained:
[1] = tested on: healthy elderly subjects; assay: Monitoring of treatment‐emergent adverse events; type: in vivo, human; details: 16 mg oral, single dose; within 24 hours after administration
Procedure, shortened: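 Randomised, double-blind, placebo-controlled trial in healthy subjects aged ≥65 (n=48; 12 active:4 placebo per cohort, placebos pooled). Intranasal test compound 5.5, 11 or 22 mg or 0.9% NaCl b.i.d. for 7 days, 6 h between doses. The 11 mg active subjects later got one open-label oral 16 mg dose of the parent drug. Safety was tracked by TEAEs, nasal examination, vital signs, ECG and safety bloods.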

[2] = 4 mg/kg in mice; cited from earlier work

Compound: COc1ccc2c3c1O[C@H]1C[C@@H](O)C=C[C@@]31CCN(C)C2 [galantamine, reference compound]
- TEAEs within 24 hours: All gastrointestinal disorders [1]: 8 (66.7) number of subjects (percentage
- TEAEs within 24 hours: Any events [1]: 10 (83.3) number of subjects (percentage
- TEAEs within 24 hours: Diarrhea [1]: 1 (8.3) number of subjects (percentage
- TEAEs within 24 hours: Nausea [1]: 5 (41.7) number of subjects (percentage
- TEAEs within 24 hours: Vomiting [1]: 5 (41.7) number of subjects (percentage
- brain‐to‐blood ratio [2]: 2.1
